Laboratory results as given in the EternaBench riboswitch data.

Test system: MS2 coat protein
Assay: apparent Kd, MS2 coat protein; higher = weaker binding; RNA-MaP array; theophylline 2 mM where present
In short: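 Designs on Illumina sequencing-chip clusters, transcribed by stalled E. coli RNA polymerase, were exposed to SNAP-549-labelled MS2 coat protein in doubling steps from 0.7 or 1.5 nM up to 3 µM, without and then with constant ligand. The buffer held 100 mM Tris-HCl pH 7.5, 80 mM KCl, 4 mM MgCl2, BSA, DTT, yeast tRNA and Tween-20. Apparent Kd values are medians of filtered per-cluster binding-curve fits to green signal normalised to red-channel RNA signal and control-cluster median Fmax.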

[1] = designed as: ON switch for theophylline, no ligand
[2] = ligand present: theophylline, designed as: ON switch for theophylline
[3] = designed as: OFF switch for theophylline, no ligand
[4] = ligand present: theophylline, designed as: OFF switch for theophylline

Sequence	apparent Kd [1]	apparent Kd [2]	apparent Kd [3]	apparent Kd [4]
AACCGAGGCUAUCCUCUAAGAAUAUGUGAUACCAGAAUAAUUUUAUUCCCUUGGCAGCAUGACAUGAGGAUCACCCAUGUGUCUU	134 nM	134 nM	–	–
UUCUACAUGAGGAUCACCCAUGUGGGUGAUACCAGCACUUUUUGGUGCCCUUGGCAGCACAUGAGAAUACCGUACGAUCGGUGAU	376 nM	615 nM	–	–
GGGCCUGUAAGCAGACCCACAGCGGGUGAUACCAGCAAUAAAACUUGCCCUUGGCAGCACACAGCUACAUGAGGAUCACCCAUGU	43.2 nM	83.2 nM	–	–
UACAUGAGGAUCACCCAUGUAUGAAUGGAUACCAGAUAAAAUAAGGUCCCUUGGCAGCUAGUGAAUCGAGGGUGGGUAUCAUGUU	–	–	10.5 nM	11.2 nM
ACCAUGUAAUCAGAUACCAGACAUCUUUUAAAUCAUAUUACAUGAGGAUCACCCAUGUUGGUCCCUUGGCAGCUGAAAUAUUUUU	205 nM	46.4 nM	–	–
AGCGAUAUGCAUGAUACCAGCUACAUGAGGAUCACCCAUGUGCGUCAGUAAUGACUGUGUAGCCCUUGGCAGCAUAGAGCAUGUA	–	–	37.6 nM	70.4 nM
UGACAUUGCUCAGAUACCAGACAUGAGGAUCACCCAUGUACCAAGAGUACAAAUUAAAAUGUCCCUUGGCAGCUGAGCAAUGUCU	–	–	19.6 nM	483 nM
GUGUUUGUGUGAGAUACCAGUGAGGCCACAUGAGGAUCACCCAUGUCCCUCACUCCGGCCCACCCUUGGCAGCUCUUAUAGUAGU	–	–	9.39 nM	38.4 nM
GCACCAGGUACGGAUACCAGCUGCCAUAGUUACAUGAGGAUCACCCAUGUGAUCUAUUGUAGCCCUUGGCAGCUGUACCUGGUGC	104 nM	92.4 nM	–	–
AGCGACAUGCGUGAUACCAGCUACAUGAGGAUCACCCAUGUCAGUAGGAAACUGCUGUGUAGCCCUUGGCAGCACAGUGCAUGUC	–	–	34.9 nM	38.6 nM
UUUUUUAACAUGGCGUAUCGGAAAACCGAUACCAGUACAGAAAUGUACCCUUGGCAGCGGCGUUUUACAUGAGGAUCACCCAUGU	–	–	29.4 nM	193 nM
CGUACAUGAGGAUCACCCAUGUAGAGUGAUACCAGUCUACCUAGUGACCCUUGGCAGCACAUCGAUGGCAUCGGUGAUGCCGUUU	87.3 nM	83.3 nM	–	–
UGUAUGUGAUUUGAUACCAGACCAACUGGUAAAACAUGAGGAUCACCCAUGUAAACUUGGGUCCCUUGGCAGCAAAUCGCAUACU	80.5 nM	10.9 nM	–	–
UUUGAAAUAACAGAUACCAGCGUGUUAUAAAACAUGAGGAUCACCCAUGUAGUGAUCAAGCGCCCUUGGCAGCUGGUAUUUUAGG	85.4 nM	196 nM	–	–
CUCUGAGUGAGCAAUCACUCAGAGGCGGAUACCAGCGAGGUCCAUCGCCCUUGGCAGCCGAACAUGAGGAUCACCCAUGUCGGUA	10.1 nM	16.6 nM	–	–
UAAAACAUGAGGAUCACCCAUGUAAUUGAUACCAGAGUGAUGAUCCUCCCUUGGCAGCAAAUAACGCAUUGAUUACAAUGCGAAA	42.7 nM	215 nM	–	–
AAUCUGUCGGGUGAUACCAGCCUCGGCACGUCUCGUGCCGAACAUGAGGAUCACCCAUGUGGCCCUUGGCAGCACAUGACAAAUC	258 nM	88.6 nM	–	–
AGCGGAACGGAAGGGUCCCAAAAUUGUGAUACCAGCCUUGAAUCCGGCCCUUGGCAGCACAUGAGGAUCACCCAUGUACUGCGAU	–	–	12.9 nM	39.4 nM
AUAACAUGAGGAUCACCCAUGUAAGCAGAUACCAGCUAGGAAACUAGCCCUUGGCAGCUGCAUAGUGAUCCAUAUAUCUGCUAAU	–	–	53.6 nM	42.8 nM
AUCUCAUAGAGUGAUACCAGACUACAUGAGGAUCACCCAUGUUACAUUUAAAUAUCAUUUGUCCCUUGGCAGCACAUUAAGUACA	–	–	24.3 nM	15.2 nM
ACAAGUCCUCAUGAUACCAGCGAUGAGACAUAGUCUCAACAUGAGGAUCACCCAUGUAUUCGCCCUUGGCAGCAUACGGUUUUUG	301 nM	28.5 nM	–	–
CUCCGAGGCUAUACUAUCCGCCUCUGUGAUACCAGAAUACCUAUAUUCCCUUGGCAGCAUCACAUGAGGAUCACCCAUGUGCCAU	–	15.1 nM	–	–
AUGGUAGGACAGCACAUAUAAGCUUGUGAUACCAGCUAGAAAACUAGCCCUUGGCAGCACAUUACAUGAGGAUCACCCAUGUCCC	–	–	51 nM	75.7 nM
UUCAGUACAACAGAUACCAGACAGUACUCUAAAUUGCAACAUGAGGAUCACCCAUGUAUAGUCCCUUGGCAGCUGUAAUGGGUGA	114 nM	174 nM	–	–
GAGGGUGGGUCUCUAAUCCGUUUGACGGAUACCAGCGAGAGAUAUCGCCCUUGGCAGCCGACGACAUGAGGAUCACCCAUGUAAA	–	–	15.6 nM	101 nM
AGCGACAUGCGUGAUACCAGCUACAUGAGGAUCACCCAUGUCAGCAGGAAACUGCUGUGUAGCCCUUGGCAGCACAGUGCAUGUC	–	–	12.7 nM	24.7 nM
